Measured values collected from several papers.
Protocols differ between the studies behind these lines.
Target: Serine/threonine-protein kinase Nek11 (NEK11, Homo sapiens, UniProt Q8NG66)
Residues used in one study (Q8NG66 1-645): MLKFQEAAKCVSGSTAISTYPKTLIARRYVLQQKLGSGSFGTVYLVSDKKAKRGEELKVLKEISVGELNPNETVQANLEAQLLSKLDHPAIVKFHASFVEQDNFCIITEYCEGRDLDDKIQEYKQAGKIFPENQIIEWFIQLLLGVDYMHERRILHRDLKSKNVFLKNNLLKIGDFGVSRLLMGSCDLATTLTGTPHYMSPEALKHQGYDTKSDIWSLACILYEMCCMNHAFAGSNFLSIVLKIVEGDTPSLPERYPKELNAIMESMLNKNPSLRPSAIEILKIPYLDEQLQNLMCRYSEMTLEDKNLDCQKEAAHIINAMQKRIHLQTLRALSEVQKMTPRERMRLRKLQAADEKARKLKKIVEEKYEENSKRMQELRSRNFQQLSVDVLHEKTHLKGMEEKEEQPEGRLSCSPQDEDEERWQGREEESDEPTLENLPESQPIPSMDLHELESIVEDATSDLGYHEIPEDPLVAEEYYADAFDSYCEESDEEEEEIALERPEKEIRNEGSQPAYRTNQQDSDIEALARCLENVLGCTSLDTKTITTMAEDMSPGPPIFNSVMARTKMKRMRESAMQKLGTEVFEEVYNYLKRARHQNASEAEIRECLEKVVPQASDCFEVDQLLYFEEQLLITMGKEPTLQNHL

| SMILES | read-out | technique | tested at | remaining binding [%] |
| --- | --- | --- | --- | --- |
| O=C(NCCCC1CCCCC1)c1ccc(CNC(=O)c2cnn(-c3ccccc3)c2C(F)(F)F)cc1 | cell-free assay | competition with immobilised ligand | 0.1 µM | 100 |
| N[C@@H]1CCN(c2nccc(-c3cnn4ncccc34)n2)C1 | binding | – | 1 µM | 100 |
| O=C(c1ccc(Nc2ncc(Cl)c(-c3cc4ccccc4s3)n2)cc1)N1CCC(N2CCCC2)CC1 | binding | competition with immobilised ligand | 1 µM | 80 |
| CS(=O)(=O)NCC[C@H](NC(=O)c1cncc2c1cnn2-c1ccc(F)cc1)c1ccnc(S(C)(=O)=O)c1 | cell-free assay | competition with immobilised ligand | 1 µM | 100 |
| COc1cnc(Nc2cccc(S(N)(=O)=O)c2)nc1N1CCN(c2ccccc2)CC1 | binding | competition with immobilised ligand | 1 µM | 90 |
| CN(C)c1nccc(-c2cnn3ncccc23)n1 | binding | – | 1 µM | 100 |
| O=C(c1ccc(Nc2nccc(-c3cc4ccccc4s3)n2)cc1)N1CCC(N2CCCC2)CC1 | binding | competition with immobilised ligand | 1 µM | 78 |
| O=S(=O)(NC1CCC(c2cc(F)ccc2F)(S(=O)(=O)c2ccc(Cl)cc2)CC1)C(F)(F)F (stereo not drawn) | cell-free assay | competition with immobilised ligand | 1 µM | 100 |
| Cc1cnn2ncc(-c3ccnc(N(C)C)n3)c2c1 | binding | – | 1 µM | 98 |
| c1cncc(-c2cccc(Nc3nccc(NC4CCCCC4)n3)c2)c1 | binding | competition with immobilised ligand | 10 µM | 100 |
| CNC(=O)[C@@H]1CC[C@@H](n2c(-c3ccc4cnccc4c3)nc3ccc(C(=O)NCc4cccc(C(N)=O)c4)cc32)C1 | binding | competition with immobilised ligand | 1 µM | 100 |
| O=C(NCCCN1CCOCC1)c1ccc(Nc2nccc(-c3cc4ccccc4s3)n2)cc1 | binding | competition with immobilised ligand | 1 µM | 75 |
| CN(CCCC(F)(F)F)c1nccc(-c2cnn3ncccc23)n1 | binding | – | 1 µM | 100 |
| O=C(Nc1c[nH]nc1C(=O)NC1CCNCC1)c1cc(F)cc(F)c1 | binding | competition with immobilised ligand | 1 µM | 91 |
| C[C@@H]1CCN(c2nccc(-c3cnn4ncccc34)n2)C1 | binding | – | 1 µM | 90 |
| COc1ccc2c(c1)O[C@@H](c1ccc(OC)c(OC)c1)C[C@H]2NC(=O)C1(c2ccc3c(c2)OC(F)(F)O3)CC1 | cell-free assay | competition with immobilised ligand | 1 µM | 83 |
| C=CC(=O)N1CCC(C(=O)NCC(=O)N2CCN(c3nc(-c4cnc(N)nc4C(F)F)nc(N4CCOCC4)n3)CC2)CC1 | binding | competition with immobilised ligand | 1 µM | 69 |
| O=C(N[C@H]1CCCCC/C=C\C2C[C@@]2(C(=O)O)NC(=O)[C@@H]2C[C@@H](Oc3ccncc3)CN2C1=O)OC1CCCC1 (stereo partly drawn) | binding | competition with immobilised ligand | 1 µM | 100 |
| CN(c1nccc(-c2cnn3ncccc23)n1)C1CC1 | binding | – | 1 µM | 100 |
| Nc1ncc2c(n1)-c1c([nH]c3ccc(C#CC4CC4)cc13)CCCC2 | binding | competition with immobilised ligand | 1 µM | 84 |
| COCCOc1nc(-c2ccc(Cl)nc2)nc2c1CN(C(=O)c1ncn3ccccc13)CC2 | cell-free assay | competition with immobilised ligand | 0.1 µM | 100 |
